Test results published in ChEMBL document CHEMBL4825680, “Structure-based discovery of potent and selective small-molecule inhibitors targeting signal transducer and activator of transcription 3 (STAT3)” (Eur J Med Chem, 2021).

Key:
MDA-MB-231 = test: Antiproliferative activity against human MDA-MB-231 cells; format: functional, cell-based
MGC-803 = test: Antiproliferative activity against human MGC-803 cells; format: functional, cell-based
A549 = test: Antiproliferative activity against human A549 cells; format: functional, cell-based
[1] = Metabolic stability in human liver microsomes assessed as clearance at 0.1 uM preincubated for 10 mins followed by NADPH addition and measured upto 60 mins by LC-MS/MS analysis; format: ADME, Microsome; details: 1 h, time <=70 min
Summary of the method: (§1)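 Microsomes at 0.33 mg/mL in 0.1 M Tris pH 7.4 with 5 mM MgCl2; compound final 0.1 μM (0.01% DMSO, 0.005% BSA). Preincubated 10 min at 37 °C, then started with 1 mM NADPH. Sampled at 0, 7, 17, 30 and 60 min and quenched with cold methanol. Centrifuged, then analysed by LC-MS/MS.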

[2] = Metabolic stability in human liver microsomes assessed as half life at 0.1 uM preincubated for 10 mins followed by NADPH addition and measured upto 60 mins by LC-MS/MS analysis; format: ADME, Microsome; details: time <=70 min; summary of the method: as §1
[3] = Toxicity in NOD/SCID mouse xenografted with patient-derived breast cancer cells assessed as change in body weight at 5 to 15 mg/kg, ip administered once daily for 20 days; details: in vivo, 480 h
[4] = Antitumor activity against patient-derived breast cancer cells xenografted in NOD/SCID mouse assessed as tumor growth inhibition at 15 mg/kg, ip administered once daily for 20 days; details: Homo sapiens, Breast cancer cell line, 480 h, read-out: TGI

Row | IC50 (MDA-MB-231) | IC50 (MGC-803) | IC50 (A549) | Compound | CLH [1] | half-life at 0.1 µM [2] | Activity [3] | inhibition in vivo at 15 mg/kg [4]
1 | 25.5 µM | 15.5 µM | 21.4 µM | COc1ccc2c(C(=O)Nc3ccc(Br)cc3)cc(-c3ccccc3)nc2c1 |  |  |  | 
2 | > 100 µM | 50.4 µM | > 100 µM | COc1ccc2c(C(=O)Nc3ccc(Cl)cc3)cc(-c3ccccc3)nc2c1 |  |  |  | 
3 | 5.3 µM | 4.8 µM | 4.3 µM | COc1ccc2c(C(=O)Nc3ccc(-c4cc5ccccc5o4)cc3)cc(-c3ccccc3)nc2c1 |  |  |  | 
4 | > 100 µM | > 100 µM | > 100 µM | COc1ccc2c(C(=O)Nc3ccc(-c4ccc(C(C)C)cc4)cc3)cc(-c3ccccc3)nc2c1 |  |  |  | 
5 | 10.3 µM | 2.1 µM | 5.5 µM | COc1ccc2c(C(=O)Nc3ccc(-c4ccco4)cc3)cc(-c3ccccc3)nc2c1 |  |  |  | 
6 | > 100 µM | > 100 µM | > 100 µM | O=C(Nc1ccc(C2CCCCC2)cc1)c1cc(-c2ccccc2)nc2cc(O)ccc12 |  |  |  | 
7 | 10.8 µM | 15 µM | 15 µM | COc1ccc2c(C(=O)Nc3ccc(-c4cccs4)cc3)cc(-c3ccccc3)nc2c1 |  |  |  | 
8 | 5.3 µM | 2.6 µM | 3 µM | COc1ccc2c(C(=O)Nc3ccc(-c4ccccc4)cc3)cc(-c3ccccc3)nc2c1 |  |  |  | 
9 | 20.2 µM | 15.6 µM | 15.6 µM | COc1ccc2c(C(=O)Nc3ccc(-c4ccc(SC)cc4)cc3)cc(-c3ccccc3)nc2c1 |  |  |  | 
10 | 11.2 µM | 40.4 µM | 29.9 µM | COc1ccc2c(C(=O)Nc3ccc(-c4ccc(F)cc4)cc3)cc(-c3ccccc3)nc2c1 |  |  |  | 

The next lines start with the compound.

Row | Compound | IC50 (MDA-MB-231) | IC50 (MGC-803) | IC50 (A549) | CLH [1] | half-life at 0.1 µM [2] | Activity [3] | inhibition in vivo at 15 mg/kg [4]
11 | O=C(Cc1c(-c2ccccc2)nc2cc(Br)ccn12)Nc1ccc2c(c1)S(=O)(=O)C=C2 | 0.9 µM | 0.9 µM | 0.8 µM |  |  |  | 
12 | Cc1ccn2c(CC(=O)Nc3ccc4c(c3)S(=O)(=O)C=C4)c(-c3ccccc3)nc2c1 | 1.6 µM | 1 µM | 0.7 µM |  |  |  | 
13 | COc1ccn2c(CC(=O)Nc3ccc4c(c3)S(=O)(=O)C=C4)c(-c3ccc(F)cc3)nc2c1 | 5.1 µM | 0.9 µM | 1.3 µM |  |  |  | 
14 | COc1ccn2c(CC(=O)Nc3ccc(-c4ccco4)cc3)c(-c3ccccc3)nc2c1 | 10 µM | 2.5 µM | 6.6 µM |  |  |  | 
15 | O=C(Nc1ccc(C2CCCCC2)cc1)c1cc(-c2ccccc2)nc2ccccc12 | 10 µM | 5.9 µM | 5.8 µM |  |  |  | 
16 | O=C(Cc1c(-c2ccccc2)nc2ccc(Br)cn12)Nc1ccc2c(c1)S(=O)(=O)C=C2 | 2 µM | 1.5 µM | 0.8 µM |  |  |  | 
17 | Cc1ccc(-c2nc3ccc(C)cn3c2CC(=O)Nc2ccc3c(c2)S(=O)(=O)C=C3)cc1 | 2.1 µM | 1.8 µM | 0.9 µM |  |  |  | 
18 | COc1ccn2c(CC(=O)Nc3ccc(-c4ccccc4)cc3)c(-c3ccccc3)nc2c1 | 10.5 µM | 3.5 µM | 3.2 µM |  |  |  | 
19 | O=C(Cc1cnc2ccccn12)Nc1ccc2c(c1)S(=O)(=O)C=C2 | 20.2 µM | 22.5 µM | 23.4 µM |  |  |  | 
20 | COc1ccn2c(CC(=O)Nc3ccc4c(c3)S(=O)(=O)C=C4)c(-c3ccccc3)nc2c1 | 1.2 µM | 1 µM | 0.6 µM | 208.4 mL/min/g | 10.1 min |  | 
21 | CS(=O)(=O)c1ccc(-c2nc3ccccn3c2CC(=O)Nc2ccc3c(c2)S(=O)(=O)C=C3)cc1 | 6.4 µM | 6.9 µM | 7.5 µM |  |  |  | 
22 | COc1ccc(-c2ccn3c(CC(=O)Nc4ccc5c(c4)S(=O)(=O)C=C5)c(-c4ccccc4)nc3c2)cc1 | 1 µM | 0.5 µM | 0.7 µM |  |  |  | 
23 | CN(CC(=O)N(Cc1ccc(C2CCCCC2)cc1)c1ccc(C(=O)O)c(O)c1)S(=O)(=O)c1c(F)c(F)c(F)c(F)c1F | 2 µM | 5.6 µM | 5 µM |  |  | Non-Toxic | 63.6%
24 | O=C(NCc1ccc(C2CCCCC2)cc1)c1cc(-c2ccccc2)nc2ccccc12 | > 100 µM | 20.1 µM | > 100 µM |  |  |  | 
25 | CCOC(=O)COc1ccc2c(C(=O)NCc3ccc(C4CCCCC4)cc3)cc(-c3ccccc3)nc2c1 | > 100 µM | > 100 µM | > 100 µM |  |  |  | 
26 | COc1ccn2c(C(=O)Nc3ccc(C4CCCCC4)cc3)c(-c3ccccc3)nc2c1 | > 100 µM | > 100 µM | > 100 µM |  |  |  | 
27 | COc1ccc2nc(-c3ccccc3)c(CC(=O)Nc3ccc4c(c3)S(=O)(=O)C=C4)n2c1 | 2.1 µM | 1.7 µM | 1.2 µM |  |  |  | 
28 | COc1ccn2c(CC(=O)Nc3ccc4c(c3)S(=O)(=O)C=C4)c(-c3ccc(C(F)(F)F)cc3)nc2c1 | 0.7 µM | 0.4 µM | 0.4 µM | 478 mL/min/g | 4.4 min |  | 
